This sample holds only a part of the variants without activity.
B1: tRNA (parent)
chain: GUUCCGUUGGCGUAAUGGUAACGCGUCUCCCUCCUAAGGAGAAGACUGCGGGUUCGAGUCCCGUACGGAACG

Variants of: B1
Test: yeast fitness relative to wild type (ratio to wild type); higher = fitter; tRNA-Arg(CCU), competitive growth, 37 C, YPD
Summary of the method: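 The tRNA-Arg(CCU) gene variants were made by chemical synthesis with a 3% per-site mutation rate at 69 sites and inserted at the native genomic locus of Saccharomyces cerevisiae. After pooling, the strains were competed in YPD at 37°C for 24 hours in six parallel replicates. Gene amplicons from the start population and each end population were read by 100-nucleotide paired-end sequencing, and Darwinian fitness relative to wild type was taken from genotype frequency changes. Genotypes needed ≥ 100 starting reads, and estimates < 0.5 were set to 0.5.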

Variant | yeast fitness
U7C G12A U13G A14C U35C C49U | ≤ 0.5
U7C C33U C49U A70U | ≤ 0.5
U7C G10A G50C | ≤ 0.5
U7C C24U U54A | ≤ 0.5
U7C G41A A42C G50C A69U | 0.556
U7C G10A U19A G44C G67C | ≤ 0.5
U7C G41A A42C G50C A70C | ≤ 0.5
U7C C27A U64G | ≤ 0.5
U7C U53A G56C G63A | ≤ 0.5
U7C G18A C22G C62U A70G | ≤ 0.5
U7C C11U U19G C29U U32C C34G G52C A70G | ≤ 0.5
U7C U16C | 0.831
U7C C29G A45C C62G A65C | ≤ 0.5
U7C U19G C61G C62U | 0.514
U7C G25C C30G C33U A45G U47G G50C G63A | ≤ 0.5
U7C C33A G58C G67A | 0.602
U7C G12A A20C A21G C24A C27A A36C | ≤ 0.5
U7C G38C C49A G56A C61G | ≤ 0.5
U7C G25A U28A G48C A70C | ≤ 0.5
U7C C31G C34U C55U G58A C61U G68C | ≤ 0.5
U7C C11G U13A C29U A69U | ≤ 0.5
U7C C34G A36U A37U | ≤ 0.5
U7C A65U A69C | 0.532
U7C G10C A43C | 0.549

Variant | yeast fitness
U7C G18C C61U | ≤ 0.5
U7C G48A U54A C55G A65U | ≤ 0.5
U7C A45C | 0.761
U7C A45U | 0.837
U7C U13A C24U G51A U59A A65C | 0.642
U7C U28A C31U C55G C66U | ≤ 0.5
U7C C24A C61U | 0.543
U7C U28C G41A A42C G50C A70G | 0.572
U7C C24U C30G A45C C61G | ≤ 0.5
U7C G12A A45C C49U C61G A65C | ≤ 0.5
U7C C11G U13G C30U | ≤ 0.5
U7C C33G U59C | 0.59
U7C G58C C66A | 0.584
U7C C46A | 0.798
U7C C27U C29A G58C | ≤ 0.5
U7C C61G A65G | 0.57
U7C C61G A65C | ≤ 0.5
U7C G9C A20G G41A | ≤ 0.5
U7C G9A C24G A45U C49A U53A | 0.681
U7C C11U C61U A65G G68C | ≤ 0.5
U7C U47C U54C C55G | ≤ 0.5
U7C C24G A65C | ≤ 0.5
U7C A70U | 0.692
U7C A70C | 0.742

Variant | yeast fitness
U7C U16G U28A C49G A57C G67U | ≤ 0.5
U7C C22G A40U A69C | 0.574
U7G A14C A20G C22U C49G G56C A70G | ≤ 0.5
U7C U32A | 0.761
U7C U26C C49U | ≤ 0.5
U7C U19G G51A U59A C66A | ≤ 0.5
U7C A65C | 0.912
U7C A65G | 0.95
U7G A14G U35G A43G U59A | 0.669
U7C C24G C31A | ≤ 0.5
U7C C49U C55A | ≤ 0.5
U7C U35C A37C | 0.732
U7C G67A | 0.863
U7C G67U | 0.847
U7C C11G C24A U47A U64C G67U | ≤ 0.5
U7C C46A G51A U53A C62A G68A | 0.579
U7C C61A | 0.678
U7C U64C | 0.88
U7C C34U C66U | ≤ 0.5
U7C G68C | 0.876
U7G A14U C30A | ≤ 0.5
U7C C31G G41A G52C C60U C62G C66G | ≤ 0.5
U7C C29G C49U | 0.712
U7C C30U A37G C46U G52C C62G A70C | ≤ 0.5

Variant | yeast fitness
U7C G39A | 0.913
U7C G25A C55A | ≤ 0.5
U7C C11G C24U G48A G63A | ≤ 0.5
U7C G18C U59G | ≤ 0.5
U7C A43U C49G | ≤ 0.5
U7C G48C C62U | 0.548
U7C A45C G50A C62U | 0.547
U7C U35G U64C A70G | ≤ 0.5
U7G A14U | 0.675
U7C G10A C24G C34U A43U | ≤ 0.5
U7C G23C G52A | 0.591
U7G A14C G63C | ≤ 0.5
U7C U16A G41C | 0.613
U7C C11A G67U | ≤ 0.5
U7C U59C | 0.846
U7C C31U U32G | 0.542
U7C C30A C60A | ≤ 0.5
U7C C29U C46U A65U | ≤ 0.5
U7C G41A A42C G50C A65C | ≤ 0.5
U7C G41A A42C G50C A65U | ≤ 0.5
U7C U32G G56U | ≤ 0.5
U7C C11U G39C A45U G67A | ≤ 0.5
U7C C33A C49A | ≤ 0.5
U7C G41A A42C G50C C62U | ≤ 0.5

Variant | yeast fitness
U7C C49U G56A A65C | 0.607
U7C C11U G39C A45U C61U | ≤ 0.5
U7C G38C C49A | 0.618
U7C C34U | 0.699
U7C C24A | 0.623
U7C C33G A70G | 0.57
U7C C27U A45U C66U | 0.617
U7C U16C A21U C22A C49U G50C A69U | ≤ 0.5
U7C G12C U32A G39A C49G | 0.602
U7G A14C C30G C66U | ≤ 0.5
U7C G10A C30G A37C | 0.554
U7G A14G C22U G38A C55A G67A | ≤ 0.5
U7C G51A C62G A65G | ≤ 0.5
U7C U28A A37G C46U U47C | ≤ 0.5
U7G A14U U26A C61A | ≤ 0.5
U7C C34U C55A A65G | ≤ 0.5
U7C C27U C33G C34G G44A G50A G52A | ≤ 0.5
U7C U47G | ≤ 0.5
U7C U19A C62A G67C | ≤ 0.5
U7C C11G U26C | ≤ 0.5
U7G A14G C22U G38A C55A | 0.555
U7C C46U C61A G63U G67A | ≤ 0.5
U7C G48A A69C | 0.695
U7C C55A | 0.567

Variant | yeast fitness
U7C C55G | 0.628
U7C C31U A36U A43C C55G | 0.539
U7C C31G A65U | 0.664
U7C G23C | 0.671
U7C G51C A57U | ≤ 0.5
U7C U19C U26C C34U G52A U59A G63C | ≤ 0.5
U7C C31U G52A | ≤ 0.5
U7C G41A A42C G50C G67U | ≤ 0.5
U7C C62U C66G | ≤ 0.5
U7C C33U U53C | 0.599
U7C U32G C33G U59C | ≤ 0.5
U7C C33U C49U U53C | 0.539
U7C G41A A42C G50C G63A A70G | 0.555
U7C G41A A42C G50C G52A A70G | ≤ 0.5
U7C U32C A45U G67A | ≤ 0.5
U7C G56C | 0.692
U7C G56A | 0.977
U7C C60U | 0.785
U7C C60G | 0.583
U7C C60A | 0.674
U7C G18A C30U C34A | ≤ 0.5
U7C C49A G67U | 0.59
U7G A14U U19A C22U C61A U64A A69U | 0.543
U7C A69G | 0.817

Variant | yeast fitness
U7C A69C | 0.921
U7C C33U | 0.713
U7C C22U C31A G38A C46G G67C | ≤ 0.5
U7C G18A C31A G56C | ≤ 0.5
U7C U16A U28A | ≤ 0.5
U7C C30G G58C C66U | ≤ 0.5
U7C C31G C34U C55U G58A C61U | 0.666
U7C G38A G58C | 0.648
U7C C27G | 0.696
U7C C27A | 0.894
U7C C11U C34A A45C G68A | ≤ 0.5
U7C C30U C66G | ≤ 0.5
U7C G25C A42G | 0.567
U7C G48C C61G A65U | ≤ 0.5
U7C C34G G39C A42G C46G C61G | 0.538
U7C U28A G48C C62U A70C | ≤ 0.5
U7C G68C A69U | 0.612
U7C C46U U59G G67U | ≤ 0.5
U7C G48C G67C | ≤ 0.5
U7C G23A C33G | ≤ 0.5
U7C G18A C22G | 0.586
U7C U26C | 0.866
U7G A14G U35G A43G | 0.557
